According to ChEMBL document CHEMBL1156277, “Discovery of N-methyl-4-(4-methoxyanilino)quinazolines as potent apoptosis inducers. Structure-activity relationship of the quinazoline ring” (Bioorg Med Chem Lett, 2010):
pEC50, pIC50: −log10 of the molar value.

Columns and labels:
[1] = tested on: T47D; test: Induction of apoptosis in human T47D cells assessed as caspase activation; type: functional, cell-based
Outline: (§1)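 Cell- and caspase-based HTS assay in human breast cancer T47D and human non-small cell lung cancer H1299 cells. Caspase-3 activation was read with fluorescent caspase-3 substrates and reported as EC50. Data are the mean of three or more experiments ± SEM.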

[2] = tested on: NCI-H1299; test: Induction of apoptosis in human H1299 cells assessed as caspase activation; type: functional, cell-based; outline: as §1
[3] = tested on: T47D; test: Selectivity ratio EC50 for human H1299 cells over EC50 for human T47D cells; type: functional
[4] = Inhibition of tubulin polymerization
[5] = Ratio of AUC in brain to plasma in mouse at 2.5 mg/kg, iv; type: ADME, organism-based; design: dose 2.5 mg/kg, route intravenous; settings: brain and plasma, read-out: Ratio AUC
Outline: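 Mice got a single intravenous dose. Compound levels in plasma from blood samples and in homogenized whole brain were determined by LC–MS/MS. Brain/plasma ratio was calculated from the areas under the concentration–time curves.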

SMILES | pEC50 [1] | pEC50 [2] | Selectivity ratio [3] | pIC50 [4] | Kp [5]
COc1ccc(N(C)c2nc(C)nc3ccc(NC(C)=O)cc23)cc1 | 6.02 | 5.85 | 1.5 | – | –
COc1ccc(N(C)c2nc(C)nc3cc(N)ccc23)cc1 | 6.11 | 6.24 | 0.73 | 5.70 | –
COc1ccc(N(C)c2nc(C)nc3cc(N=[N+]=[N-])ccc23)cc1 | 6.96 | 6.89 | 1.2 | – | –
COc1ccc(N(C)c2nc(C)nc3ncccc23)cc1 | 7.82 | 7.68 | 1.4 | – | 1.8
COc1ccc(N(C)c2nc(C)nc3ccc([N+](=O)[O-])cc23)cc1 | 6.40 | 6.89 | 0.33 | – | –
COc1ccc(N(C)c2nc(C)nc3cc([N+](=O)[O-])ccc23)cc1 | < 5.00 | < 5.00 | 2 | – | –
COc1ccc(N(C)c2nccc3ccccc23)cc1 | 6.22 | 6.02 | 2 | 6.40 | –
COc1ccc(N(C)c2ccnc3ccccc23)cc1 | 7.68 | 7.59 | 2 | – | 9.2
COc1ccc(N(C)c2nnnc3ccccc23)cc1 | 7.77 | 7.35 | 2 | – | –
COc1ccc(N(C)c2nc(C)nc3nccnc23)cc1 | 7.54 | 7.44 | 1.2 | – | 2.1
COc1ccc(N(C)c2nc(C)nc3cccc(OC)c23)cc1 | 8.40 | 8.10 | 2 | 6.40 | –
COc1ccc(N(C)c2nc(C)nc3ccc(N)cc23)cc1 | 8.10 | 7.85 | 2 | – | 3.6
COc1ccc(N(C)c2nc(C)nc3ccc(N(C)C)cc23)cc1 | 6.35 | 5.85 | 3.1 | – | –
COc1ccc(N(C)c2nc(C)nc3ccccc23)cc1 [VERUBULIN] | – | 8.15 | – | 5.70 | –
